For series [1], the system named is Liver. Kind of series: Metabolic stability assessed as intrinsic clearance in human liver microsome. It is filed as ADME. Particulars: microsomes. The gist of the method:
(§1)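 Intrinsic clearance was measured in liver microsomes and expressed as mL/min/g liver. Values come from a single experiment.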

For series [2], the system named is Liver. Kind of series: Metabolic stability assessed as intrinsic clearance in rat liver microsome. It is filed as ADME. Particulars: microsomes. In short, it runs like this:
as §1
Background: Microsomes from liver hold many membrane-bound enzymes, among them those of drug oxidation.

The test system of series [3] is Rattus norvegicus. Kind of series: Inhibition of complete Freund's adjuvant-induced hypersensitivity in orally dosed rat. It is filed as functional. To be noted: po. The gist of the method: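 Rats with CFA-induced inflammatory hypersensitivity were dosed orally, seven per dose group, with celecoxib 10 mg/kg po as comparator. Readout was taken 1 h after dosing. ED50 was calculated from the dose-response, and significance was reported at p < 0.05, 0.01 and 0.001.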

The test system of series [4] is Rattus norvegicus. Kind of series: Drug level in complete Freund's adjuvant-induced hypersensitivity rat blood at 10 mg/kg, po. On the set-up: dose 10 mg/kg, route oral. It is filed as ADME, organism-based. To be noted: in vivo, read-out: Drug uptake. In short, it runs like this:
(§2)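 Blood was sampled from the rats in the CFA hypersensitivity efficacy study, seven per dose group, and analysed by bioanalysis. Rats were dosed orally at 1, 3 and 10 mg/kg.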

Series [5] has as its system Rattus norvegicus. Kind of series: Drug level in complete Freund's adjuvant-induced hypersensitivity rat blood at 1 mg/kg, po. Further details: dose 1 mg/kg, route oral. It is filed as ADME, organism-based. To be noted: in vivo, read-out: Drug uptake. In short, it runs like this:
as §2

Series [6] has as its target T1, Prostaglandin E2 receptor EP1 subtype (Homo sapiens, UniProt P34995).
T1 sequence (P34995 whole entry): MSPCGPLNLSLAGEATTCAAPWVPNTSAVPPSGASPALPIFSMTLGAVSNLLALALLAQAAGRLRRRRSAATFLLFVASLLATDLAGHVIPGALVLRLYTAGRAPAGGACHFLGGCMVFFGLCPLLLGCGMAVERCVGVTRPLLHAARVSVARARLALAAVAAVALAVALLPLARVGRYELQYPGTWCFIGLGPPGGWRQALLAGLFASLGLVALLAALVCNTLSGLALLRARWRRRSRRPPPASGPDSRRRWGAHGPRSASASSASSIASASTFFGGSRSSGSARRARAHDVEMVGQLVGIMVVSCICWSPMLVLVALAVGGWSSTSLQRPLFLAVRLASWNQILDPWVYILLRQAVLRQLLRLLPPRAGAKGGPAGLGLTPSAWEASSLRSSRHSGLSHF
Kind of series: Displacement of [3H]PGE2 from human EP1 receptor expressed in CHOK1 cells. It is filed as cell-based, CHO-K1. The gist of the method:
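Membranes from CHO-K1 cells stably transfected with human EP1 cDNA were incubated with competing compound and [3H]-PGE2 (3 nM final) for 30 min at 30 °C. Bound radioactivity was counted by liquid scintillation. Values are means of at least three experiments.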
On the technique in general: In a radioligand displacement assay an active substance lowers the binding of a labelled ligand.

Series [7] concerns the target T1, Prostaglandin E2 receptor EP1 subtype. Kind of series: Antagonist activity against human EP1 receptor expressed in CHOK1 cells assessed as inhibition of PGE2-induced intracellular calcium mobilization by FLIPR assay. It is filed as functional, cell-based, CHO-K1. In general terms: Calcium flux is commonly read through the fluorescence of an indicator in the cells.

A short description of series [8]: Ratio of drug level in brain to blood in complete Freund's adjuvant-induced hypersensitivity rat. It is filed as ADME, tissue-based.
In series [9] the target is T2, Prostaglandin E2 receptor EP3 subtype (Homo sapiens, UniProt P43115).
T2 sequence (P43115 whole entry): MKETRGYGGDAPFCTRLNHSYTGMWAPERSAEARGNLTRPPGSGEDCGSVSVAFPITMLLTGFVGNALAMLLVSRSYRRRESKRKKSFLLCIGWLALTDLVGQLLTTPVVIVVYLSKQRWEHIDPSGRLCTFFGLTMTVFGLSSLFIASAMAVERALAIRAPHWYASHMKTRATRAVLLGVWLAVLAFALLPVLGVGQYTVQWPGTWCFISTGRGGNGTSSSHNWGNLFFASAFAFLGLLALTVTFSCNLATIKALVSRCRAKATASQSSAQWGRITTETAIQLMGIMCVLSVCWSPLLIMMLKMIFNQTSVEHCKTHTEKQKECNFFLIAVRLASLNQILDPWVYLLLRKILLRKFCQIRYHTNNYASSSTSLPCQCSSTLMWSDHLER
Kind of series: Antagonist activity against EP3 receptor by FLIPR assay. It is filed as functional.

Series [10] has as its system Rattus norvegicus. Kind of series: Drug level in complete Freund's adjuvant-induced hypersensitivity rat blood at 3 mg/kg, po. On the set-up: dose 3 mg/kg, route oral. It is filed as ADME, organism-based. Particulars: in vivo, read-out: Drug uptake. In short, it runs like this:
as §2

A further series concerns the target T3, Thromboxane A2 receptor (Homo sapiens, UniProt P21731).
T3 sequence (P21731 whole entry): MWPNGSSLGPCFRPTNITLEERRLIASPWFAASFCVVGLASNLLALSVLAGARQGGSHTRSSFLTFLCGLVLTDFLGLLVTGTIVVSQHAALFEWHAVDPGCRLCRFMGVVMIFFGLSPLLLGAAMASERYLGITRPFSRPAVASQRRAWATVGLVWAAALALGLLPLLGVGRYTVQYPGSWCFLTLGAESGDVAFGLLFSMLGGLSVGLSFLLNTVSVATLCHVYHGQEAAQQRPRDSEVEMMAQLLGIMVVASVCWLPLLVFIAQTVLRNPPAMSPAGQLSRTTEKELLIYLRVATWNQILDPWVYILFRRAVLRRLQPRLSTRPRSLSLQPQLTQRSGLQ
Kind of series: Antagonist activity against TP receptor by FLIPR assay. It is filed as functional.

The ED50 is the dose at which the effect has come halfway, by size or by number of responders. As a reminder, the IC50 is the point on the concentration scale where inhibition reaches its midpoint. As a reminder, the Ki is a dissociation constant, usually derived from enzyme kinetics or from competition with a known ligand. The Kp is the ratio of the level in a tissue or fluid to that in plasma or blood.

For the compound `CC(C)Cc1cn(-c2cccc(C(=O)[O-])n2)c2cc(Cl)ccc12.[Na+]`, the values for the CL with Liver [1] and in the series with Liver [2] were 3.6 mL/min/g and 4.3 mL/min/g, respectively. The ED50 in the series on Rattus norvegicus [3] came to 2.17 mg/kg. Besides, the results for the concentration in the series with Rattus norvegicus [4], in the series with Rattus norvegicus [5] and in the series with Rattus norvegicus [10] were 6.04 µM, 0.44 µM and 1.23 µM, respectively. Moreover, in series [6] (read-out: Log IC50 (converted)), the IC50 was 63.1 nM. Further, the Ki in series [7] (read-out: Log Ki (converted)) was 20 nM; in series [9] it was 794 nM. The partition ratio (Kp) in [8] was 0.05.

For `CC(C)(C)Cc1cn(-c2nc(C(=O)[O-])cs2)c2cc(Cl)ccc12.[Na+]`, the CL came to 2.7 mL/min/g in the series on Liver [1] and 1.9 mL/min/g in the series with Liver [2]. In addition, the IC50 in series [6] (read-out: Log IC50 (converted)) was 31.6 nM.

In the case of `CN(C)C(=O)c1cn(-c2nc(C(=O)O)cs2)c2cc(Cl)ccc12`, in series [6] (read-out: Log IC50 (converted)), the IC50 is 1000 nM.

As for `CC(C)Cc1cn(CC(=O)O)c2cc(Cl)ccc12`, in [6] (read-out: Log IC50 (converted)), the IC50 is more than 1000 nM.

As to `CC(C)(C)CCc1cn(-c2nc(C(=O)[O-])cs2)c2cc(Cl)ccc12.[Na+]`, the Ki was 79.4 nM at Thromboxane A2 receptor, 3.98 nM in [7] (read-out: Log Ki (converted)) and 398 nM in [9]. In addition, the CL in the series with Liver [1] was found to be 2.1 mL/min/g; in the series on Liver [2] it was 1.3 mL/min/g. Further, in series [6] (read-out: Log IC50 (converted)), the IC50 was 6.31 nM.

On to `CCCc1cn(-c2nc(C(=O)[O-])cs2)c2cc(Cl)ccc12.[Na+]`, for which the CL was determined as 1.3 mL/min/g with Liver [1] and 11 mL/min/g in the series with Liver [2]. The IC50 in [6] (read-out: Log IC50 (converted)) was 31.6 nM.

`CN(C)CCc1cn(-c2nc(C(=O)O)cs2)c2cc(Cl)ccc12`: in series [6] (read-out: Log IC50 (converted)), the 50% inhibitory concentration (IC50) was more than 1000 nM.

Turning to `CC(C)Cc1cn(-c2cccc(C(=O)O)c2)c2cc(Cl)ccc12`, the half-inhibitory concentration (IC50) in series [6] (read-out: Log IC50 (converted)) was 631 nM.

For `CC(C)Cc1cn(-c2ccccc2C(=O)O)c2cc(Cl)ccc12`, the IC50 in series [6] (read-out: Log IC50 (converted)) is more than 1000 nM.

As to `CC(C)Cc1cn(-c2nc(C(=O)O)cs2)c2ccc(Cl)cc12`, the IC50 in series [6] (read-out: Log IC50 (converted)) is 39.8 nM.

In the case of `O=C(O)c1csc(-n2cc(CC(F)(F)F)c3ccc(Cl)cc32)n1`, the IC50 in [6] (read-out: Log IC50 (converted)) is 251 nM.

Consider `CC(C)Cc1cn(-c2nc(C(=O)O)cs2)c2cc(Br)ccc12`, for which the Ki was 50.1 nM on Thromboxane A2 receptor, 0.2 nM in series [7] (read-out: Log Ki (converted)) and 398 nM in series [9]. Further, in [6] (read-out: Log IC50 (converted)), the half-inhibitory concentration (IC50) was 3.98 nM.

For `CC(C)Cc1cn(-c2nc(C(=O)O)cs2)c2cc(F)ccc12`, the IC50 in series [6] (read-out: Log IC50 (converted)) was 39.8 nM.

Consider `CN(C)Cc1cn(-c2nc(C(=O)O)cs2)c2cc(Cl)ccc12`, for which the concentration for half-maximal inhibition (IC50) in series [6] (read-out: Log IC50 (converted)) is more than 1000 nM.

In the case of `CC(C)Cc1cn(-c2nc(CC(=O)O)cs2)c2cc(Cl)ccc12`, in series [6] (read-out: Log IC50 (converted)), the IC50 was 158 nM.

As for `CC(C)Cc1cn(-c2nc(C(=O)[O-])cs2)c2cc(Cl)ccc12.[Na+]`, the values for the Ki (at Thromboxane A2 receptor; in series [7] (read-out: Ki); in series [9]) were 31.6 nM, 0.5 nM and 316 nM, respectively. The CL amounted to 2.2 mL/min/g with Liver [1] and 12 mL/min/g in the series on Liver [2]. For the same compound, the IC50 in series [6] (read-out: IC50) came out at 6.3 nM.

For `O=C(O)c1csc(-n2ccc3ccc(Cl)cc32)n1`, the IC50 in [6] (read-out: Log IC50 (converted)) was more than 1000 nM.

Consider `CC(C)Cc1cn(-c2ncc(C(=O)O)s2)c2cc(Cl)ccc12`, for which the IC50 in [6] (read-out: Log IC50 (converted)) was 100 nM.

Regarding `CC(C)Cc1cn(-c2nc(C(=O)O)cs2)c2ccccc12`, the IC50 in series [6] (read-out: Log IC50 (converted)) is 158 nM. Also, the Ki in [7] (read-out: Log Ki (converted)) is 12.6 nM.

Regarding `CC(C)Cc1cn(-c2nc(C(=O)O)co2)c2cc(Cl)ccc12`, the IC50 in series [6] (read-out: Log IC50 (converted)) was 7.94 nM. For the same compound, the Ki in [7] (read-out: Log Ki (converted)) is 1 nM.

With `CC(C)Cc1cn(-c2nc(C(=O)O)cs2)c2cc(C(F)(F)F)ccc12`, the half-maximal inhibitory concentration (IC50) in [6] (read-out: Log IC50 (converted)) is 12.6 nM. For the same compound, the results for the Ki in series [7] (read-out: Log Ki (converted)) and in [9] were 0.0631 nM and 501 nM, respectively.

For `CC(C)Cc1cn(-c2ccc(C(=O)O)s2)c2cc(Cl)ccc12`, the IC50 in series [6] (read-out: Log IC50 (converted)) is 50.1 nM.

As to `Cc1ccc2c(CC(C)C)cn(-c3nc(C(=O)O)cs3)c2c1`, the IC50 in series [6] (read-out: Log IC50 (converted)) was 10 nM.

Regarding `Cc1c(CC(C)C)c2ccc(Cl)cc2n1-c1nc(C(=O)O)cs1`, the IC50 in [6] (read-out: Log IC50 (converted)) was 39.8 nM.

For `CC(C)Cc1cn(-c2ccc(C(=O)[O-])o2)c2cc(Cl)ccc12.[Na+]`, the Ki is 398 nM on Thromboxane A2 receptor, 1.26 nM in series [7] (read-out: Log Ki (converted)) and 501 nM in [9]. Further, the CL was 5.4 mL/min/g in the series with Liver [1] and 35 mL/min/g in the series on Liver [2]. In addition, in series [6] (read-out: Log IC50 (converted)), the IC50 was 25.1 nM.

Consider `CC(C)c1cn(-c2nc(C(=O)O)cs2)c2cc(Cl)ccc12`, for which, in series [6] (read-out: Log IC50 (converted)), the IC50 is 39.8 nM.

Consider `CC(C)Cc1cn(Cc2nc(C(=O)O)cs2)c2cc(Cl)ccc12`, for which the IC50 in series [6] (read-out: Log IC50 (converted)) was 6.31 nM.

On to `CCc1cn(-c2nc(C(=O)O)cs2)c2cc(Cl)ccc12`, for which the 50% inhibitory concentration (IC50) in series [6] (read-out: Log IC50 (converted)) is 126 nM.

For the compound `CC(C)C(=O)c1cn(-c2nc(C(=O)O)cs2)c2cc(Cl)ccc12`, the IC50 in series [6] (read-out: Log IC50 (converted)) was 100 nM.

Take `O=C(O)c1csc(-n2cc(Cc3ccccc3)c3ccc(Cl)cc32)n1`: in series [6] (read-out: Log IC50 (converted)), the IC50 is 158 nM. In addition, the Ki in [7] (read-out: Log Ki (converted)) was 63.1 nM.

(Values after ChEMBL document CHEMBL1144841, “Discovery of a novel indole series of EP1 receptor antagonists by scaffold hopping” (Bioorg Med Chem Lett, 2008).)
